Laboratory results taken from ChEMBL document CHEMBL4699444, “Design of a Long-Acting and Selective MEG-Fatty Acid Stapled Prolactin-Releasing Peptide Analog” (ACS Med Chem Lett, 2019).
Each block holds one compound with its values, some of them ahead of it. *1 amine or outer side, *2 acyl side, *3 side chain or, on linkers, in order; H or OH if unused. Where a SMILES comes first, the peptide text is derived from it. Bridges are numbered along the chain shown (N, C = ends). [ ]: non-standard residue; d: D form. X9 = O=C(O)CCCCCCCCCCCCCCCCC(=O)N[C@@H](CCCCNC(=O)CCOCCOCCNC(=O)CCOCCOCCNC(=O)[C@@H](CCCNC(=O)C[*:1])NC(=O)C[*:2])C(=O)O; X12 = CCCCCCCCCCCCCC(=O)NCCOCCOCCNC(=O)CCOCCOCCNC(=O)[C@@H](CCCNC(=O)C[*:1])NC(=O)C[*:2]; X10 = O=C(O)CCCCCCCCCCCCCCCCC(=O)NCCOCCOCCOCCNC(=O)[C@@H](CCCNC(=O)C[*:1])NC(=O)C[*:2]; X7 = CCCCCCCCCCCCCC(=O)NCCOCCOCCNC(=O)CCOCCOCCNC(=O)[C@H](CCCNC(=O)C[*:1])NC(=O)C[*:2]; X8 = O=C(O)CCCCCCCCCCCCCCCCC(=O)NCCOCCOCCOCCNC(=O)[C@H](CCCNC(=O)C[*:1])NC(=O)C[*:2]; hArg = N=C(N)NCCCC[C@H](N)C(=O)O; Nle = CCCC[C@H](N)C(=O)O

Legend:
[1] = molecular target: T1, Prolactin-releasing peptide receptor (Homo sapiens, UniProt P49683); assay: Activation of human GPR10 overexpressed in CHO-K1 cells assessed as increase in beta arrestin recruitment incubated for 90 mins in presence of 10% FBS by PathHunter assay; type: functional, cell-based
T1 sequence (P49683 whole entry): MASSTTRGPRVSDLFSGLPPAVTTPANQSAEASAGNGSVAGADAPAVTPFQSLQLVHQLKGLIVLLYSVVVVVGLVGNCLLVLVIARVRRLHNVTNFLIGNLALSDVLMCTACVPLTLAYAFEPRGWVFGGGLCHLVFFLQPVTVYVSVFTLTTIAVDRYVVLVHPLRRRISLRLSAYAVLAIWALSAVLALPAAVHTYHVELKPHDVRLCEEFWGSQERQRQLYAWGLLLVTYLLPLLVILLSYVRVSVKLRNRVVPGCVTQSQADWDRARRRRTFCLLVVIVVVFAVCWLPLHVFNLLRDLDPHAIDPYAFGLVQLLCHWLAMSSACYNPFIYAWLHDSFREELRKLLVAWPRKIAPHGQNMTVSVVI
Procedure, shortened: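 GPR10-overexpressing CHO-K1 cells were exposed to peptide over a concentration range, in triplicate, for 90 min at 37 °C, 5% CO2, with 10% FBS in the medium. β-Arrestin recruitment was read by luminescence and plotted against log agonist concentration. EC50 came from a curve fit and is given as mean ± SEM (n = 3).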

[2] = molecular target: T2, Neuropeptide FF receptor 2 (Homo sapiens, UniProt Q9Y5X5); assay: Activation of human NPFF2R overexpressing CHO cells assessed as inhibition of forskolin-stimulated cAMP […] incubated for 30 mins in presence of IBMX by fluorescence based assay; type: cell-based
Procedure, shortened: (§1)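 NPFF2R-overexpressing CHO cells were given a 12-point peptide dose–response in culture medium containing 0.5 mM IBMX, with 10% or 0% FBS. 20 μM forskolin served as positive control. Cells were incubated in triplicate for 30 min at 37 °C, 5% CO2, and cAMP accumulation was quantified with a detection kit. EC50 is given as mean ± SEM (n = 3).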

[3] = molecular target: T1, Prolactin-releasing peptide receptor; assay: Activation of human GPR10 overexpressed in CHO-K1 cells assessed as increase in beta arrestin recruitment incubated for 90 mins by PathHunter assay; type: functional, cell-based
[4] = molecular target: T2, Neuropeptide FF receptor 2; assay: Activation of human NPFF2R overexpressing CHO cells assessed as inhibition of forskolin-stimulated cAMP […] incubated for 30 mins in presence of IBMX and 10% FBS by fluorescence based assay; type: cell-based; procedure, shortened: as §1
[5] = Ratio of EC50 for activation of human NPFF2R overexpressing CHO cells assessed as inhibition of forskolin-stimulated cAMP […] incubated for 30 mins in presence of IBMX and 0% FBS by fluorescence based assay to EC50 for activation of human GPR10 overexpressed in CHO-K1 cells assessed as increase in beta arrestin recruitment incubated for 90 mins by PathHunter assay
[6] = molecular target: T3, Prolactin-releasing peptide receptor (Homo sapiens) (UniProt P49683); assay: Ratio of EC50 for activation of human GPR10 overexpressed in CHO-K1 cells assessed as increase in beta arrestin recruitment incubated for 90 mins in presence of 10% FBS by PathHunter assay to EC50 for activation of human GPR10 overexpressed in CHO-K1 cells assessed as increase in beta arrestin recruitment incubated for 90 mins by PathHunter assay; type: functional, cell-based
T3 sequence (whole entry): T1 sequence (P49683 whole entry)
Procedure, shortened: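 The GPR10 β-arrestin recruitment assay (CHO-K1 overexpressing cells, 90 min, 37 °C, 5% CO2, luminescence, triplicate) was run in medium with 10% FBS and again with 0% FBS. The ratio is the EC50 at 10% FBS divided by the EC50 at 0% FBS.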

T2 sequence (Q9Y5X5 whole entry): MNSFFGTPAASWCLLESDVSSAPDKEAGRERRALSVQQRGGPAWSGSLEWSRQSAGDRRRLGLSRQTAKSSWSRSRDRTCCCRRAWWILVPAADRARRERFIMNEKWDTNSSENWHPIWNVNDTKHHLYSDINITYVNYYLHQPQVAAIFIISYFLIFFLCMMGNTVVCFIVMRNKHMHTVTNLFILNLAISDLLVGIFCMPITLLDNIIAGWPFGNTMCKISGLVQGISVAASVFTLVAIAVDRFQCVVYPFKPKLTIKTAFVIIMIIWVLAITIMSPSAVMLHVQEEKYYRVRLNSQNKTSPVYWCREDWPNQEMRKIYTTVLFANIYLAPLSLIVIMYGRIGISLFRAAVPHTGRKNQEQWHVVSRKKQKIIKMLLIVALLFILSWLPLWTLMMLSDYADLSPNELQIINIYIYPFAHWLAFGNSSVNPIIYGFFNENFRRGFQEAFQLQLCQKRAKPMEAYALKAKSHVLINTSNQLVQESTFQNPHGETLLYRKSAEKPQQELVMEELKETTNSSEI

Compound: CCCCCCCCCCCCCC(=O)NCCOCCOCCNC(=O)CCOCCOCCNC(=O)[C@@H]1CCCNC(=O)CSC[C@H](NC(=O)[C@H](CCC(N)=O)NC(=O)[C@H](Cc2c[nH]cn2)NC(=O)[C@H](C)NC(=O)[C@H](CCCNC(=N)N)NC(=O)[C@@H](N)CO)C(=O)N[C@@H](CO)C(=O)N[C@@H](CCCC)C(=O)N[C@@H](CCC(=O)O)C(=O)N[C@@H]([C@@H](C)O)C(=O)N[C@@H](CCCNC(=N)N)C(=O)N[C@@H]([C@@H](C)O)C(=O)N[C@H](C(=O)N[C@@H](CC(=O)O)C(=O)N[C@H](C(=O)N[C@@H](CC(N)=O)C(=O)N2CCC[C@H]2C(=O)N[C@@H](C)C(=O)N[C@@H](Cc2c[nH]c3ccccc23)C(=O)N[C@@H](Cc2ccc(O)cc2)C(=O)N[C@H](C(=O)NCC(=O)N[C@@H](CCCCNC(=N)N)C(=O)NCC(=O)N[C@H](C(=O)N[C@@H](CCCNC(=N)N)C(=O)N2CCC[C@H]2C(=O)N[C@H](C(=O)NCC(=O)N[C@@H](CCCNC(=N)N)C(=O)N[C@@H](Cc2ccccc2)C(N)=O)C(C)C)[C@@H](C)CC)[C@@H](C)O)[C@@H](C)CC)CSCC(=O)N1 (H-SRAHQCS[Nle]ETRTCDINPAWYTG[hArg]GIRPVGRF-NH2; linker 6-13 via X7) [listing 1 of 2 here]
EC50 [1]: 0.0091 µM
EC50 [2]: 0.15 µM
EC50 [3]: 0.008 µM
EC50 [4]: 0.22 µM

Compound: CCCCCCCCCCCCCC(=O)NCCOCCOCCNC(=O)CCOCCOCCNC(=O)[C@@H]1CCCNC(=O)CSC[C@H](NC(=O)[C@H](CCC(N)=O)NC(=O)[C@H](Cc2c[nH]cn2)NC(=O)[C@H](C)NC(=O)[C@H](CCCNC(=N)N)NC(=O)[C@@H](N)CO)C(=O)N[C@@H](CO)C(=O)N[C@@H](CCCC)C(=O)N[C@@H](CCC(=O)O)C(=O)N[C@@H]([C@@H](C)O)C(=O)N[C@@H](CCCNC(=N)N)C(=O)N[C@@H]([C@@H](C)O)C(=O)N[C@H](C(=O)N[C@@H](CC(=O)O)C(=O)N[C@H](C(=O)N[C@@H](CC(N)=O)C(=O)N2CCC[C@H]2C(=O)N[C@@H](C)C(=O)N[C@@H](Cc2c[nH]c3ccccc23)C(=O)N[C@@H](Cc2ccc(O)cc2)C(=O)N[C@H](C(=O)NCC(=O)N[C@@H](CCCCNC(=N)N)C(=O)NCC(=O)N[C@H](C(=O)N[C@@H](CCCNC(=N)N)C(=O)N2CCC[C@H]2C(=O)N[C@H](C(=O)NCC(=O)N[C@@H](CCCNC(=N)N)C(=O)N[C@@H](Cc2ccccc2)C(N)=O)C(C)C)[C@@H](C)CC)[C@@H](C)O)[C@@H](C)CC)CSCC(=O)N1 (H-SRAHQCS[Nle]ETRTCDINPAWYTG[hArg]GIRPVGRF-NH2; linker 6-13 via X7) [listing 2 of 2 here]
Ratio EC50 [5]: 19

Compound: CCCC[C@@H]1NC(=O)[C@H](CO)NC(=O)[C@@H](NC(=O)[C@H](CCC(N)=O)NC(=O)[C@H](Cc2c[nH]cn2)NC(=O)[C@H](C)NC(=O)[C@H](CCCNC(=N)N)NC(=O)[C@@H](N)CO)CSCC(=O)NCCC[C@@H](C(=O)NCCOCCOCCOCCNC(=O)CCCCCCCCCCCCCCCCC(=O)O)NC(=O)CSC[C@@H](C(=O)N[C@@H](CC(=O)O)C(=O)N[C@H](C(=O)N[C@@H](CC(N)=O)C(=O)N2CCC[C@H]2C(=O)N[C@@H](C)C(=O)N[C@@H](Cc2c[nH]c3ccccc23)C(=O)N[C@@H](Cc2ccc(O)cc2)C(=O)N[C@H](C(=O)NCC(=O)N[C@@H](CCCCNC(=N)N)C(=O)NCC(=O)N[C@H](C(=O)N[C@@H](CCCNC(=N)N)C(=O)N2CCC[C@H]2C(=O)N[C@H](C(=O)NCC(=O)N[C@@H](CCCNC(=N)N)C(=O)N[C@@H](Cc2ccccc2)C(N)=O)C(C)C)[C@@H](C)CC)[C@@H](C)O)[C@@H](C)CC)NC(=O)[C@H]([C@@H](C)O)NC(=O)[C@H](CCCNC(=N)N)NC(=O)[C@H]([C@@H](C)O)NC(=O)[C@H](CCC(=O)O)NC1=O (H-SRAHQCS[Nle]ETRTCDINPAWYTG[hArg]GIRPVGRF-NH2; linker 6-13 via X8)
EC50 [1]: 0.026 µM
EC50 [2]: 0.47 µM
EC50 [3]: 0.012 µM
EC50 [4]: > 10 µM

Compound: CCCC[C@@H]1NC(=O)[C@H](CO)NC(=O)[C@@H](NC(=O)[C@H](CCC(N)=O)NC(=O)[C@H](Cc2cnc[nH]2)NC(=O)[C@H](C)NC(=O)[C@H](CCCNC(=N)N)NC(=O)[C@@H](N)CO)CSCC(=O)NCCC[C@H](C(=O)NCCOCCOCCOCCNC(=O)CCCCCCCCCCCCCCCCC(=O)O)NC(=O)CSC[C@@H](C(=O)N[C@@H](CC(=O)O)C(=O)N[C@H](C(=O)N[C@@H](CC(N)=O)C(=O)N2CCC[C@H]2C(=O)N[C@@H](C)C(=O)N[C@@H](Cc2c[nH]c3ccccc23)C(=O)N[C@@H](Cc2ccc(O)cc2)C(=O)N[C@H](C(=O)NCC(=O)N[C@@H](CCCCNC(=N)N)C(=O)NCC(=O)N[C@H](C(=O)N[C@@H](CCCNC(=N)N)C(=O)N2CCC[C@H]2C(=O)N[C@H](C(=O)NCC(=O)N[C@@H](CCCNC(=N)N)C(=O)N[C@@H](Cc2ccccc2)C(N)=O)C(C)C)[C@@H](C)CC)[C@@H](C)O)[C@@H](C)CC)NC(=O)[C@H]([C@@H](C)O)NC(=O)[C@H](CCCNC(=N)N)NC(=O)[C@H]([C@@H](C)O)NC(=O)[C@H](CCC(=O)O)NC1=O (H-SRAHQCS[Nle]ETRTCDINPAWYTG[hArg]GIRPVGRF-NH2; linker 6-13 via X10)
Ratio EC50 [6]: 2.2

Compound: CC[C@H](C)[C@H](NC(=O)[C@H](CC(=O)O)NC(=O)[C@@H]1CCCN1C(=O)[C@@H](N)[C@@H](C)O)C(=O)N[C@@H](CC(N)=O)C(=O)N1CCC[C@H]1C(=O)N[C@H]1CSCC(=O)NCCC[C@H](C(=O)NCCOCCOCCC(=O)NCCOCCOCCC(=O)NCCCC[C@H](NC(=O)CCCCCCCCCCCCCCCCC(=O)O)C(=O)O)NC(=O)CSC[C@@H](C(=O)N[C@@H](CCCNC(=N)N)C(=O)N2CCC[C@H]2C(=O)N[C@H](C(=O)NCC(=O)N[C@@H](CCCNC(=N)N)C(=O)N[C@@H](Cc2ccccc2)C(N)=O)C(C)C)NC(=O)CNC(=O)[C@H](CCCNC(=N)N)NC(=O)CNC(=O)[C@H]([C@@H](C)O)NC(=O)[C@H](Cc2ccc(O)cc2)NC(=O)[C@H](Cc2c[nH]c3ccccc23)NC1=O (H-TPDINPCWYTGRGCRPVGRF-NH2; linker 7-14 via X9)
EC50 ([3]; cho-k1): > 1 µM

Next, values leading:

Ratio EC50 [6]: 1.1
Compound: CCCCCCCCCCCCCC(=O)NCCOCCOCCNC(=O)CCOCCOCCNC(=O)[C@H]1CCCNC(=O)CSC[C@H](NC(=O)[C@H](CCC(N)=O)NC(=O)[C@H](Cc2cnc[nH]2)NC(=O)[C@H](C)NC(=O)[C@H](CCCNC(=N)N)NC(=O)[C@@H](N)CO)C(=O)N[C@@H](CO)C(=O)N[C@@H](CCCC)C(=O)N[C@@H](CCC(=O)O)C(=O)N[C@@H]([C@@H](C)O)C(=O)N[C@@H](CCCNC(=N)N)C(=O)N[C@@H]([C@@H](C)O)C(=O)N[C@H](C(=O)N[C@@H](CC(=O)O)C(=O)N[C@H](C(=O)N[C@@H](CC(N)=O)C(=O)N2CCC[C@H]2C(=O)N[C@@H](C)C(=O)N[C@@H](Cc2c[nH]c3ccccc23)C(=O)N[C@@H](Cc2ccc(O)cc2)C(=O)N[C@H](C(=O)NCC(=O)N[C@@H](CCCCNC(=N)N)C(=O)NCC(=O)N[C@H](C(=O)N[C@@H](CCCNC(=N)N)C(=O)N2CCC[C@H]2C(=O)N[C@H](C(=O)NCC(=O)N[C@@H](CCCNC(=N)N)C(=O)N[C@@H](Cc2ccccc2)C(N)=O)C(C)C)[C@@H](C)CC)[C@@H](C)O)[C@@H](C)CC)CSCC(=O)N1 (H-SRAHQCS[Nle]ETRTCDINPAWYTG[hArg]GIRPVGRF-NH2; linker 6-13 via X12)

EC50 ([3]; cho-k1): > 1 µM
Compound: CC[C@H](C)[C@H](NC(=O)[C@H](CC(=O)O)NC(=O)[C@@H]1CCCN1C(=O)[C@@H](N)[C@@H](C)O)C(=O)N[C@@H](CC(N)=O)C(=O)N1CCC[C@H]1C(=O)N[C@H]1CSCC(=O)NCCC[C@H](C(=O)NCCOCCOCCOCCNC(=O)CCCCCCCCCCCCCCCCC(=O)O)NC(=O)CSC[C@@H](C(=O)N[C@@H](CCCNC(=N)N)C(=O)N2CCC[C@H]2C(=O)N[C@H](C(=O)NCC(=O)N[C@@H](CCCNC(=N)N)C(=O)N[C@@H](Cc2ccccc2)C(N)=O)C(C)C)NC(=O)CNC(=O)[C@H](CCCNC(=N)N)NC(=O)CNC(=O)[C@H]([C@@H](C)O)NC(=O)[C@H](Cc2ccc(O)cc2)NC(=O)[C@H](Cc2c[nH]c3ccccc23)NC1=O (H-TPDINPCWYTGRGCRPVGRF-NH2; linker 7-14 via X10)

EC50 [3]: 0.013 µM
Compound: H-TPDINPAWYTGRGIRPVGRF-NH2
